Most compounds without a hit are left out; they make up all but 3.8% or so of the library.
KCNK9 inh – KCNK9 potassium channel inhibitors, primary screen, HEK293 cells, thallium flux; Potassium channel subfamily K member 9 (Homo sapiens), Q9NPC2; FluxOR thallium flux fluorescence; hits give low values; B-score at 10 µM; 310,000 compounds, 1.2% hits; AID 488922, 2010;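 active = ratio B-score over 3 SD below the library mean, with starting fluorescence within 5 SD of its mean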;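 note: negative B-score means less thallium flux so channel inhibition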
Target sequence (Q9NPC2 whole entry, looked up): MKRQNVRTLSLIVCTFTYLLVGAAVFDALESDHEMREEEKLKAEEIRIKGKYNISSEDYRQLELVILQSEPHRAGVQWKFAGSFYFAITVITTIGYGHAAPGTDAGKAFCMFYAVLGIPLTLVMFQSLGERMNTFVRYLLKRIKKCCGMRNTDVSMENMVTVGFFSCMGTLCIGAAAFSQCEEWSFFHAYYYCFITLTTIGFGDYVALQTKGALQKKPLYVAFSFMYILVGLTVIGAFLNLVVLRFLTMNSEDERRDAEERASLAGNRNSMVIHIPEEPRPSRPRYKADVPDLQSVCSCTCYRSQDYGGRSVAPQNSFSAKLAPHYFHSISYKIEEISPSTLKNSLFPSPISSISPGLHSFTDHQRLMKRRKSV
Kir21 inh – inhibitors of mouse Kir2.1 inward-rectifier potassium channel; Inward rectifier potassium channel 2 (Mus musculus), P35561; HEK293-Kir2.1, FluxOR thallium flux fluorescence; hits give low values; B-score at 10 µM; 310,000 compounds, 0.85% hits;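 active = fluorescence ratio B-score at or below minus 3 SD of library scores, with starting-brightness B-score within 2 SD, cut at about -4.2 in these data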;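 note: channel flux triggered by added potassium and thallium sulfate stimulus; B-score of peak minus minimum fluorescence over baseline after thallium stimulus; more negative B-score means stronger Kir2.1 block with less thallium influx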
KCNQ1 act – potentiators or activators of KCNQ1 channel, primary screen, cell-based, thallium flux, high-throughput; Potassium voltage-gated channel subfamily KQT member 1 (Homo sapiens), P51787; CHO-K1 KCNQ1, thallium flux FluxOR fluorescence; hits give high values; B-score at 10 µM; 310,000 compounds, 0.35% hits; AID 2648, 2010;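 active = fluorescence ratio B-score, a plate-corrected score, at least three library SD, with initial intensity B-score within 5 SD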
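System: Stable KCNQ1 CHO-K1 line | Incubation: 90 min dye loading and 20 min compound exposure, both at room temperature | Measure: Ratio B score | Medium: Assay buffer for compound exposure, DMSO matched across wells | Compound dosing: Single-concentration screen | Probe or stimulus: K+/Tl+ depolarizing stimulus | Measured by: Kinetic FluxOR fluorescence, 10 s baseline plus 110 s post-stimulus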
KCNK3 inh – human KCNK3 channel inhibitors, primary screen, CHO cells, FluxOR thallium flux, B-score | FluxOR fluorescence; hits give low values | B-score at 10 µM | 340,000 compounds, 0.84% hits | AID 602410, 2012;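 active = B-score under library mean minus 4 SD, starting fluorescence ratio at most library mean plus 5 SD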;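 note: more negative B-score means stronger inhibition of thallium flux through KCNK3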
KCNQ1 block – inhibitors of human KCNQ1 channel, primary screen, cell-based, thallium flux, high-throughput; CHO-K1 KCNQ1, FluxOR thallium flux fluorescence; hits give high values; B-score at 10 µM; 310,000 compounds, 1.3% hits; AID 2642, 2010;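 active = compounds whose thallium flux B-score, printed positive for inhibition, exceeds three library SD while starting fluorescence stays within three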;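 note: channel opened by potassium depolarization with thallium stimulus after 20 min compound exposure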
hERG rescue – hERG rescue from dofetilide block, primary screen, cell-based, CHO-hERG, FluxOR thallium flux, dofetilide IC70 | Voltage-gated inwardly rectifying potassium channel KCNH2 (Homo sapiens), Q12809 | dofetilide IC70 present | activation (rescue from dofetilide block), less the hit threshold, % at 10 µM | 310,000 compounds, 0.51% hits | AID 1511, 2009;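 active = activation above the mean of controls blocked by dofetilide plus 5 SD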;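 note: thallium influx through hERG after potassium depolarization seen as dye fluorescence rise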
KCNK9 block conf – KCNK9 potassium channel inhibitors, confirmation, HEK293 cells, thallium flux, duplicate; shares compounds with KCNK9 inh; FluxOR thallium flux fluorescence; inhibition, % at 10 µM; 4,900 compounds, 43% hits; AID 492992, 2010;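 active = thallium signal inhibited by more than 5 SD of the compound-free buffer control wells, on both duplicate plates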;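 note: 0% = assay buffer control wells without compound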
Kir2-1 spec – mouse Kir2.1 channel inhibition, confirmation, selectivity assay for KCNK9 modulator project, cell-based, HEK293, thallium flux. 4,900 compounds, 4% hits. AID 492993, 2010. inhibition, % at 10 µM. shares compounds with KCNK9 inh. Kir2.1 cells, FluxOR thallium flux fluorescence;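 active = thallium signal drop more than 5 SD beyond the mean of the no-compound control wells, seen in both duplicate plates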;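 note: signal is fluorescence rise after thallium addition divided by baseline fluorescence; plate controls were assay buffer only for no effect and full block by chlorpromazine control for full effect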
KCNK9 uninduced – thallium flux in non-induced HEK293 cells, confirmation, counter-screen for KCNK9 inhibitor project, cell-based, second counter screen, non-induced KCNK9-HEK293 | shares compounds with KCNK9 inh | FluxOR thallium flux | 4,900 compounds, 40% hits | inhibition, % at 10 µM | AID 492997, 2010;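 active = thallium signal drop beyond 5 SD of the untreated control mean, on both duplicate plates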;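 note: plate controls were buffer only IC0 wells for no effect and SID17386958 at its maximal inhibitory level for full effect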
* hit, by the source's call; i = inactive; . = not tested or not shown.

SMILES | KCNK9 inh | Kir21 inh | KCNQ1 act | KCNK3 inh | KCNQ1 block | hERG rescue | KCNK9 block conf | Kir2-1 spec | KCNK9 uninduced
Cc1noc(C)c1CSc1nnc(-c2ccccc2)o1 | i | 1.2 | i | i | i | -11 | . | . | .
c1ccc(-c2csc3ncnc(N4CCc5ccccc5C4)c23)cc1 | -11* | -8.5* | i | i | i | -13 | 55%* | i | 38%*
CSc1ccccc1NC(=O)c1cc(S(=O)(=O)N(C)C)ccc1N1CCCC1 | i | 0.42 | i | i | i | -10 | i | i | i
Cc1ccc(C2=NN(S(=O)(=O)c3ccccc3)C(c3ccco3)C2)cc1 (stereo unspecified) | . | . | . | i | . | . | . | . | .
N#Cc1cc2c(nc1SCc1ccccc1)CCCCC2 | i | 0.95 | i | i | i | -8 | . | . | .
COCCNC(=O)Cn1cnc2sc(C)c(S(=O)(=O)N3CCC(C)CC3)c2c1=O | i | 0.58 | i | i | i | -9 | . | . | .
O=C(Nc1cscc1S(=O)(=O)c1ccccc1)c1ccccc1Cl | -8.6* | -1.8 | i | i | i | -3 | 41%* | i | 34%*
Clc1cccc(C2CCN(Cc3nc(CC4CC4)no3)C2)c1 (stereo unspecified) | i | -2.2 | i | i | i | -9 | i | i | i
Cc1cc(C(C)(C)C)cc(C)c1Cn1c2[n+](c3ccc(C(F)(F)F)cc31)CCCCC2 | -11* | -7.2* | i | i | 6* | -26 | 71%* | i | i
COc1ccc(COC(=O)Nc2cc3c(C(F)(F)F)nn(C)c3s2)cc1 | i | -0.52 | i | i | i | -11 | i | i | i
N#Cc1c(/N=C/c2cc3ccccc3s2)sc2c1CCC2 | i | 0.01 | i | i | i | -7 | . | . | .
COc1cc(C2Nc3ccccc3C(=O)N2c2ccccc2)c(Br)cc1OCC(=O)O (stereo unspecified) | i | 0.04 | i | i | i | -7 | . | . | .
CC[n+]1c(/C=C/N(C)c2ccccc2)n(-c2ccccc2)c2ccc(-c3nc4ccccc4s3)cc21 | -16* | -7* | i | -9.7* | 15* | -31 | 90%* | 78%* | 76%*
O=C(CCSCc1ccccc1Cl)NCc1cccs1 | i | 1.1 | i | i | i | 5.0* | i | i | i
CSc1nc(C(=O)N2CCc3c([nH]c4ccccc34)C2c2ccccn2)cs1 (stereo unspecified) | -9.7* | -0.55 | i | i | i | -7 | 49%* | i | 29%*
CC(C)(C)C1N=C(c2ccc3ccccc3c2)OC1=O (stereo unspecified) | . | . | . | i | . | . | . | . | .
C#CCn1c(S(=O)(=O)Cc2ccc(C)cc2)nc(-c2ccccc2)c1-c1ccccc1 | -12* | 1.1 | i | i | i | -14 | 59%* | i | 36%*
Cc1noc(C)c1NC(=O)N(C)C[C@H]1Oc2ccc(NC(=O)CCC(F)(F)F)cc2C(=O)N([C@H](C)CO)C[C@@H]1C | . | . | . | i | . | . | . | . | .
CCC(C)NC(=O)c1ccccc1NC(=O)c1ccc(CSc2ccc(C)cc2)cc1 (stereo unspecified) | i | -0.8 | i | i | i | -13 | i | i | i
CCOC(=O)c1ccccc1N/C=C/C(=O)c1ccccc1 | -16* | 0.31 | i | i | i | -5 | 69%* | i | 36%*

Bioassay records deposited in PubChem by Johns Hopkins Ion Channel Center.
